Our source for the Ki values is ChEMBL document CHEMBL1144568, “Synthesis of novel potent hepatitis C virus NS3 protease inhibitors: discovery of 4-hydroxy-cyclopent-2-ene-1,2-dicarboxylic acid as a N-acyl-L-hydroxyproline bioisostere” (Bioorg Med Chem, 2007).

The structures appear in SMILES notation. Where only a bound is given, the exact number is not on record here.

A short description of this experiment: Inhibition of full length HCV NS3/4A protease. Also noted: species or system Hepacivirus hominis. An outline of the steps:
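30 min room-temperature preincubation with inhibitor, then FRET substrate RET S1 at 2 µM final. Activity followed continuously 20 min (ex 355/em 500 nm); IC50 by non-linear fit, Ki derived from IC50.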
Regarding `C=C[C@@H]1C[C@]1(NC(=O)C1CC(Oc2cc(-c3ccccc3)nc3cc(OC)ccc23)C=C1C(=O)N[C@H](C(=O)N[C@H](C(=O)OC)C1CCCCC1)C(C)(C)C)C(=O)OC(C)(C)C` (some centres undefined), the Ki was > 2000 nM.
For `CCC[C@H](NC(=O)C1CC(Oc2cc(-c3ccccc3)nc3cc(OC)ccc23)C=C1C(=O)N[C@H](C(=O)N[C@H](C(=O)NC)C1CCCCC1)C(C)(C)C)C(=O)O` (some centres undefined) the value was 67 nM.
For `CCC[C@H](NC(=O)[C@H]1C[C@H](Oc2cc(-c3ccccc3)nc3cc(OC)ccc23)C=C1C(=O)N[C@H](C(=O)N[C@H](C(=O)OC)C1CCCCC1)C(C)C)C(=O)O` the value was 2560 nM.
With `C=C[C@@H]1C[C@]1(NC(=O)C1CC(Oc2cc(-c3ccccc3)nc3cc(OC)ccc23)C=C1C(=O)N[C@H](C(=O)N[C@H](C(=O)OC)C1CCCCC1)C(C)C)C(=O)O` (some centres undefined) the figure was 24 nM; with `C=C[C@@H]1C[C@]1(NC(=O)C1CC(Oc2cc(-c3ccccc3)nc3cc(OC)ccc23)C=C1C(=O)N[C@H](C(=O)N(C)[C@H](C(=O)NC)C1CCCCC1)C(C)(C)C)C(=O)O` (some centres undefined), > 5000 nM.
In turn, `CC[C@H](NC(=O)C1CC(Oc2cc(-c3ccccc3)nc3cc(OC)ccc23)C=C1C(=O)N[C@H](C(=O)N[C@H](C(=O)OC)C1CCCCC1)C(C)C)C(=O)O` (some centres undefined) came in with a Ki of 523 nM. That is a sub-micromolar value.
For `C=C[C@@H]1C[C@]1(NC(=O)[C@@H]1C[C@@H](Oc2cc(-c3ccccc3)nc3cc(OC)ccc23)C=C1C(=O)N[C@H](C(=O)N[C@H](C(=O)NC)C1CCCCC1)C(C)(C)C)C(=O)O` the value was 1.3 nM; for `CCC[C@H](NC(=O)[C@@H]1C[C@@H](Oc2cc(-c3ccccc3)nc3cc(OC)ccc23)C=C1C(=O)N[C@H](C(=O)N[C@H](C(=O)OC)C1CCCCC1)C(C)(C)C)C(=O)O`, 30 nM; for `C=C[C@@H]1C[C@]1(NC(=O)[C@@H]1C[C@@H](Oc2cc(-c3ccccc3)nc3cc(OC)ccc23)C=C1C(=O)N[C@H](C(=O)N[C@H](C(=O)OC)C1CCCCC1)C(C)(C)C)C(=O)O`, 1.1 nM.
As to `CC[C@H](NC(=O)C1CC(Oc2cc(-c3ccccc3)nc3cc(OC)ccc23)C=C1C(=O)N[C@H](C(=O)N[C@H](C(=O)OC)C1CCCCC1)C(C)(C)C)C(=O)O` (some centres undefined), the Ki was 503 nM. Against the preceding compound, the Ki is about 460-fold higher.
For `C=C[C@@H]1C[C@]1(NC(=O)[C@H]1C[C@H](Oc2cc(-c3ccccc3)nc3cc(OC)ccc23)C=C1C(=O)N[C@H](C(=O)N[C@H](C(=O)OC)C1CCCCC1)C(C)(C)C)C(=O)O` the value was 108 nM.
With `CC[C@H](NC(=O)[C@@H]1C[C@@H](Oc2cc(-c3ccccc3)nc3cc(OC)ccc23)C=C1C(=O)N[C@@H](C(=O)N[C@@H](C(=O)OC)C1CCCCC1)C(C)C)C(=O)O` the figure was > 2000 nM; with `CCC[C@H](NC(=O)[C@H]1C[C@H](Oc2cc(-c3ccccc3)nc3cc(OC)ccc23)C=C1C(=O)N[C@H](C(=O)N[C@H](C(=O)OC)C1CCCCC1)C(C)(C)C)C(=O)O`, > 2000 nM; with `CC[C@H](NC(=O)C1CC(Oc2cc(-c3ccccc3)nc3cc(OC)ccc23)C=C1C(=O)N[C@H](C(=O)N[C@H](C(=O)NC)C1CCCCC1)C(C)(C)C)C(=O)O` (some centres undefined), 280 nM.
For `CCC[C@H](NC(=O)[C@@H]1C[C@@H](Oc2cc(-c3ccccc3)nc3cc(OC)ccc23)C=C1C(=O)N[C@H](C(=O)N[C@H](C(=O)OC)C1CCCCC1)C(C)C)C(=O)O` the value was 102 nM; for `C=C[C@@H]1C[C@]1(NC(=O)[C@H]1C[C@H](Oc2cc(-c3ccccc3)nc3cc(OC)ccc23)C=C1C(=O)N[C@H](C(=O)N[C@H](C(=O)NC)C1CCCCC1)C(C)(C)C)C(=O)O`, 23 nM; for `CC[C@H](NC(=O)C1CC(Oc2cc(-c3ccccc3)nc3cc(OC)ccc23)C=C1C(=O)N[C@H](C(=O)OC)C(C)C)C(=O)O` (some centres undefined), > 2000 nM.
In turn, `C=C[C@@H]1C[C@]1(NC(=O)[C@@H]1C[C@@H](Oc2cc(-c3ccccc3)nc3cc(OC)ccc23)C[C@H]1C(=O)N[C@H](C(=O)N[C@H](C(=O)NC)C1CCCCC1)C(C)(C)C)C(=O)O` displayed a Ki of 16 nM.
With `C=C[C@@H]1C[C@]1(NC(=O)C1CC(Oc2cc(-c3ccccc3)nc3cc(OC)ccc23)C=C1C(=O)N[C@H](C(=O)N[C@H](C(=O)NC)C1CCCCC1)C(C)(C)C)C(=O)OC(C)(C)C` (some centres undefined) the figure was > 2000 nM.

For orientation: Ki means the equilibrium dissociation constant of an inhibitor or competing ligand from its target.
